Holding throughout (type): functional
The species entered for experiment [1] is Rattus norvegicus. The experiment can be described thus: Reversal of reserpine plus alpha-Methyl-p-tyrosine-induced hypoactivity in rats was recorded. In short, it runs like this: (§1)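 Rats pretreated with reserpine (8.2 µmol/kg = 5 mg/kg sc) 16-20 h before, and α-methyl-p-tyrosine methyl ester (813 µmol/kg = 200 mg/kg ip) 2 h before, test drug or saline. Motility measured under artificial light for 1 h from injection. Counts scored 0 (0-49), 1 (50-149) or 2 (>150). ED50 by log-probit as dose giving half-maximal score.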

Experiment [2] deals with Rattus norvegicus. The experiment is described as follows: Ispilateral circling behavior in 6-OH-DA-lesioned rats was recorded after subcutaneous administration. The following applies: sc.
For experiment [3], the system named is Rattus norvegicus. The experiment can be described thus: Inhibition of spontaneous locomotor activity was performed in photocell cages at 30-45 minutes after subcutaneous administration. The method in brief: (§2)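 Rats in photocell cages. Motility counted 30-45 min after sc test drug or saline. Injection volume 5 mL/kg.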
Experiment [4] deals with Rattus norvegicus. The experiment is described as follows: Contralateral circling behavior in 6-OH-DA-lesioned rats was recorded after subcutaneous administration.
Experiment [5] deals with Rattus norvegicus. The experiment is described as follows: Antagonism of apomorphine induced stereotype in rats was recorded at 30 minutes after subcutaneous administration of apomorphine. The following applies: sc, 0.5 h. In short, it runs like this: (§3)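 Rats housed in wire mesh cages from the day before. Test drug or saline given sc 30 min before apomorphine (8.2 µmol = 2.5 mg/kg, sc). Oral stereotypy (licking, biting) scored every 15 min for 90 min. ED50 taken from the 30-min post-apomorphine observation, when control activity peaked.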

Experiment [6] deals with Rattus norvegicus. The experiment is described as follows: Reversal of reserpine plus alpha-Methyl-p-tyrosine-induced hypoactivity in rats was recorded at 1 h after administration. In short, it runs like this:
as §1

The subject of experiment [7] is Rattus norvegicus. The experiment can be described thus: Antagonism of apomorphine induced stereotype was recorded at 30 minutes after apomorphine subcutaneous administration. The following applies: sc, 0.5 h. In short, it runs like this:
as §3

For experiment [8], the system named is Rattus norvegicus. The experiment can be described thus: Reversal of reserpine plus alpha-Methyl-p-tyrosine-induced hypoactivity in rats was recorded at 1 hr after subcutaneous administration. The following applies: sc. The method in brief:
as §1

For experiment [9], the system named is Rattus norvegicus. The experiment can be described thus: Reversal of reserpine plus alpha-Methyl-p-tyrosine-induced hypoactivity in rats was recorded after subcutaneous administration. The following applies: sc. In short, it runs like this:
as §1

Experiment [10] relates to Rattus norvegicus. The experiment is described as follows: Antagonism of apomorphine induced stereotype in rats was recorded at 30 minutes after subcutaneous administration apomorphine. The following applies: sc, 0.5 h. In short, it runs like this: as §3
The subject of experiment [11] is Rattus norvegicus. The experiment is described as follows: Antagonism of apomorphine induced stereotype in rats was recorded after subcutaneous administration of apomorphine. The following applies: sc. In short, it runs like this:
as §3

Experiment [12] is filed under the species Rattus norvegicus. The experiment is described as follows: Inhibition of spontaneous locomotor activity was performed in photocell cages. Motility was measured at 5 minutes. The method in brief:
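Rats in photocell cages. Motility counted 5 min after sc injection of test drug. Injection volume 5 mL/kg.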

Experiment [13] has as its system Rattus norvegicus. The experiment is described as follows: Inhibition of spontaneous locomotor activity was performed in photocell cages. Motility was measured at […] after subcutaneous administration. The following applies: sc. The method in brief: as §2
For experiment [14], the system named is Rattus norvegicus. The experiment can be described thus: Inhibition of spontaneous locomotor activity was performed in photocell cages. Motility was measured at […] after subcutaneous administration; value ranges from 4.2-11. The following applies: sc. In short, it runs like this:
as §2

[15] abbreviates: Rattus norvegicus, sc, read-out: ED50.

Among the data in ChEMBL document CHEMBL1123910, “Indolizidine and quinolizidine derivatives of the dopamine autoreceptor agonist 3-(3-hydroxyphenyl)-N-n-propylpiperidine (3-PPP)” (1987) are ED50 values, retold here.

As for `Oc1cccc(C2CCC3CCCCN3C2)c1` (stereo not drawn) [listing 1 of 2 here], the ED50 in the experiment filed under Rattus norvegicus [1] was greater than 62 µmol/kg; with Rattus norvegicus [2], 9.3 µmol/kg; in the experiment on Rattus norvegicus [3] (setting [15]) it was greater than 64 µmol/kg.
For the molecule `Oc1cccc(C2CCC3CCCCN3C2)c1` (stereo not drawn) [listing 2 of 2 here], the ED50 in the experiment with Rattus norvegicus [4] (setting [15]) is greater than 64 µmol/kg; in the experiment with Rattus norvegicus [3] (sc) it was greater than 62 µmol/kg.
On to `CCCN1CCCC(c2cccc(O)c2)C1` (stereo not drawn), for which the ED50 in the experiment on Rattus norvegicus [5] is greater than 67 µmol/kg; in the experiment with Rattus norvegicus [4] (setting [15]), 1.7 µmol/kg; with Rattus norvegicus [3] (setting [15]), 3.4 µmol/kg.
Turning to `Oc1cccc(C2CCC3CCCN3C2)c1` (stereo not drawn), the ED50 in the experiment with Rattus norvegicus [4] (setting [15]) and in the experiment with Rattus norvegicus [3] (setting [15]) was greater than 67 µmol/kg each time.
For the molecule `CCCN1CCC[C@H](c2cccc(O)c2)C1`, the ED50 with Rattus norvegicus [6] stood at 40 µmol/kg; with Rattus norvegicus [5] it was 63 µmol/kg; in the experiment on Rattus norvegicus [4] (setting [15]) it was 1.9 µmol/kg.
As for `Oc1cccc(C2=CCCN3CCCCC23)c1` (stereo not drawn), the ED50 was 34 µmol/kg in the experiment with Rattus norvegicus [7], greater than 87 µmol/kg in the experiment with Rattus norvegicus [8], greater than 87 µmol/kg with Rattus norvegicus [4] (setting [15]) and 8.5 µmol/kg in the experiment with Rattus norvegicus [3] (setting [15]).
For the molecule `Oc1cccc(C2CCC3CCCN3C2)c1` (single isomer, unassigned), the ED50 in the experiment with Rattus norvegicus [3] (sc) was greater than 67 µmol/kg.
In the case of `Oc1cccc(C2CCCN3CCCCC23)c1` (single isomer, unassigned; 20a), the ED50 in the experiment on Rattus norvegicus [4] and in the experiment on Rattus norvegicus [3] was greater than 64 µM/kg each time.
Consider `Oc1cccc(C2CCCN3CCCCC23)c1` (single isomer, unassigned; 20e), for which the ED50 was greater than 87 µmol/kg in the experiment on Rattus norvegicus [4] (setting [15]) and 63 µmol/kg in the experiment on Rattus norvegicus [3] (setting [15]).
For the molecule `Oc1cccc(C2CCCN3CCCC23)c1` (single isomer, unassigned; (+)), the ED50 with Rattus norvegicus [9] is 150 µmol/kg; in the experiment with Rattus norvegicus [4], 7.1 µM/kg; in the experiment on Rattus norvegicus [10] it was greater than 157 µmol/kg; with Rattus norvegicus [3], 3.9 µM/kg.
As for `Oc1cccc(C2CCCN3CCCC23)c1` (single isomer, unassigned; (-)), the ED50 with Rattus norvegicus [5] was 100 µmol/kg; in the experiment on Rattus norvegicus [4] it was greater than 79 µM/kg; with Rattus norvegicus [3], 40 µM/kg.
For `Oc1cccc(C2CCCN3CCCC23)c1` (stereo in doubt; 19a), the ED50 with Rattus norvegicus [4] and with Rattus norvegicus [3] was greater than 67 µM/kg throughout.
On to `Oc1cccc(C2CCCN3CCCC23)c1` (stereo in doubt; 19e), for which the figures for the ED50 in the experiment with Rattus norvegicus [4], with Rattus norvegicus [11] and in the experiment on Rattus norvegicus [3] (sc) were 13 µM/kg, greater than 134 µmol/kg and 7.5 µmol/kg, respectively.
Consider `CN1CCc2cccc3c2[C@H]1Cc1ccc(O)c(O)c1-3` [APOMORPHINE], for which the ED50 in the experiment filed under Rattus norvegicus [12] was found to be 0.092 µmol/kg; in the experiment on Rattus norvegicus [13], 0.64 µmol/kg; in the experiment on Rattus norvegicus [8] it was 0.27 µmol/kg; in the experiment on Rattus norvegicus [4] (setting [15]), 0.058 µmol/kg.
Consider `CCCN1CCC[C@@H](c2cccc(O)c2)C1` [PRECLAMOL], for which the ED50 in the experiment listed under Rattus norvegicus [12] was 1.9 µmol/kg; in the experiment on Rattus norvegicus [14], 11 µmol/kg; in the experiment with Rattus norvegicus [6] it was greater than 67 µmol/kg; with Rattus norvegicus [4] (setting [15]) it was 0.77 µmol/kg; in the experiment on Rattus norvegicus [10] it was 33 µmol/kg.
